Consider one molecule from ChEMBL document CHEMBL4402582, “Garcinoic Acid Is a Natural and Selective Agonist of Pregnane X Receptor” (J Med Chem, 2020).

pEC50, pKd: −log10 of the molar value. Active and inactive are the calls of the source. The calls are words filed in the database; no cut-off is given here.

Data set [1] deals with T1, Nuclear receptor subfamily 1 group I member 2 (Homo sapiens, UniProt O75469).
T1 sequence (O75469 whole entry): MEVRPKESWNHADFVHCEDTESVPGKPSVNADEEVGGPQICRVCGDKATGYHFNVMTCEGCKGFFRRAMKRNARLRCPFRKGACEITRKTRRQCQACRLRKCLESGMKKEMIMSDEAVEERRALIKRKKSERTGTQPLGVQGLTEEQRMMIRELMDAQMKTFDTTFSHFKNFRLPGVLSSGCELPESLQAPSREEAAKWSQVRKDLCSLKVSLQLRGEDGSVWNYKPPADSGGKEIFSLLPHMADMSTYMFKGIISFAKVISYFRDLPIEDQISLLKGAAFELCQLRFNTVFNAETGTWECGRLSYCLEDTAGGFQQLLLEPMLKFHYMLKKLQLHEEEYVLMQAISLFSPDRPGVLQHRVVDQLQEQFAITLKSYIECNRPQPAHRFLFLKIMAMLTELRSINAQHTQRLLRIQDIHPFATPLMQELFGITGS
Nature of the data set: Agonist activity at PXR in human HepG2 cells transfected with PXR siRNA at 10 to 50 uM incubated for 24 hrs. In kind it is cell-based. Particulars: hepg2, 24 h. The method, boiled down: (§1)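 HepG2 cells reverse-transfected with PXR siRNA using lipofectamine RNAiMAX; after 24 h silencing, treated with compound for a further 24 h. PXR and CYP3A4 transcription responses measured.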

Data set [2] addresses T1, Nuclear receptor subfamily 1 group I member 2. Nature of the data set: Agonist activity at PXR in human HepaRG cells assessed as increase in CYP3A4 protein expression at 1 to 25 uM incubated for 24 hrs by immunoblot analysis. In kind it is cell-based.
Data set [3] in a line: Toxicity in C57BL/6 mouse assessed as mortality at 100 mg dosed as oral gavage as single bolus and measured after 24 hrs relative to control. In kind it is organism-based. The conditions noted are these: in vivo, read-out: Activity. An outline of the steps: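 Male C57BL/6 wild-type mice aged 6–7 weeks, 3 per group. Single bolus by oral gavage in an olive-oil vehicle, with vehicle-only controls and dose groups of 5, 10, 25, 50 and 100 mg. Animals were checked 24 h after dosing by gross appearance and behaviour, then killed, and liver and main organs were examined post-mortem.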

In data set [4] the target is T1, Nuclear receptor subfamily 1 group I member 2. Nature of the data set: Agonist activity at PXR in human HepaRG cells assessed as reversion of PXR antagonist sulforaphane-induced suppression of PXR expression at 10 uM incubated for 24 hrs by immunoblot analysis. In kind it is cell-based. (In general: A western blot detects proteins with antibodies after separation by electrophoresis.)

Data set [5] shares this target. Nature of the data set: Agonist activity at PXR in human HepG2 cells assessed as stimulation of CYP450-mediated alpha-tocopherol metabolites efflux at 25 uM. In kind it is cell-based. Particulars: hepg2, 25 µM.
Data set [6] relates to Mus musculus. Nature of the data set: Induction of PXR protein expression in C57BL/6 mouse hepatic parenchyma assessed as induction of localization of PXR protein at hepatocytes around centro-lobular veins at 25 mg dosed as oral gavage as single bolus and measured after 24 hrs by IHC analysis relative to control. In kind it is functional, organism-based. The method, boiled down: (§2)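 Male C57BL/6 mice, 6–7 weeks old, three per group. Single oral gavage bolus (5–25 mg) in olive oil; vehicle controls; killed at 24 h. Liver and gut formalin-fixed, paraffin-embedded; 4 μm sections stained with H&E. PXR IHC with polyclonal antibody at 1:200 on an automated stainer with polymer detection.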

Data set [7] deals with T1, Nuclear receptor subfamily 1 group I member 2. Nature of the data set: Agonist activity at PXR in human HT29-MTX cells assessed as increase in PXR protein expression at 1 to 25 uM incubated for 24 hrs by immunoblot analysis. In kind it is cell-based.
Data set [8] shares this target. Nature of the data set: Binding affinity to His-tagged PXR-LBD (unknown origin) expressed in Escherichia coli BL21 Gold by ITC analysis. An outline of the steps: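 ITC at 37 °C in 25 mM HEPES pH 7.5, 150 mM NaCl, 8% v/v DMSO final. His-tagged PXR-LBD (tag not removed, gel-filtration purified) at 3 μM in cell; ligand at 60 μM in syringe, injected in 10 μL aliquots.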
(In general: In ITC the heat of successive injections is recorded.)

Data set [9] relates to Mus musculus. Nature of the data set: Induction of PXR protein expression in C57BL/6 mouse intestine assessed as induction of localization of PXR protein at glandular epithelium of crypts at base of mucosa epithelium at 5 to 25 mg dosed as oral gavage as single bolus and measured after 24 hrs by IHC analysis relative to control. In kind it is functional, organism-based. An outline of the steps:
as §2

Data set [10] deals with T1, Nuclear receptor subfamily 1 group I member 2. Nature of the data set: Agonist activity at PXR in human HT29-MTX cells assessed as increase in CYP3A4 protein expression at 1 to 25 uM incubated for 24 hrs by immunoblot analysis. In kind it is cell-based.
For data set [11], the system named is Mus musculus. Nature of the data set: Induction of PXR protein expression in C57BL/6 mouse hepatic parenchyma assessed as induction of localization of PXR protein at hepatocytes around lobular midzonal area at 25 mg dosed as oral gavage as single bolus and measured after 24 hrs by IHC analysis relative to control. In kind it is functional, organism-based. An outline of the steps: as §2

Data set [12] has as its target T1, Nuclear receptor subfamily 1 group I member 2. Nature of the data set: Agonist activity at PXR in human HepaRG cells assessed as reversion of PXR antagonist sulforaphane-induced suppression of CYP3A4 expression at 10 uM incubated for 24 hrs by immunoblot analysis. In kind it is cell-based.
Data set [13] has the same target. Nature of the data set: Agonist activity at PXR in human HepG2 cells assessed as increase in CYP3A4 protein expression at 1 to 25 uM incubated for 24 hrs by immunoblot analysis. The conditions noted are these: hepg2, 24 h. In kind it is cell-based. The method, boiled down:
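HepG2 cells, passages 2–10, treated 24 h with 1 and 25 μM. Lysates sonicated on ice; 20 μg protein run on 10–12% SDS-PAGE and immunoblotted with anti-PXR or anti-CYP3A4. Bands normalized to housekeeping protein and expressed relative to control (=1).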

Data set [14] shares this target. Nature of the data set: Agonist activity at PXR in human HepG2 cells transfected with PXR siRNA assessed as induction of CYP3A4 expression at 10 to 50 uM incubated for 24 hrs. The conditions noted are these: hepg2, 24 h. In kind it is cell-based. An outline of the steps: as §1
Data set [15] shares this target. Nature of the data set: Agonist activity at His-tagged PXR-LBD/SRC-1p (unknown origin) expressed in Escherichia coli BL21(DE3) by coactivator recruitment based Alpha-screen assay. Particulars: read-out: EC50. A general note: Alpha assays give light when donor and acceptor beads are brought close together.
A short description of data set [16]: Toxicity in C57BL/6 mouse assessed as induction of organ damage at <=25 mg dosed as oral gavage as single bolus and measured after 24 hrs relative to control. Particulars: in vivo. In kind it is organism-based. The method, boiled down: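 Male C57BL/6 mice, 6–7 weeks old, three per group. Single oral gavage bolus of 5, 10, 25, 50 or 100 mg in olive oil vehicle. Observed at 24 h for mortality, gross appearance and behavior, then post-mortem examination of liver and main organs.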

In data set [17] the test system is Mus musculus. Nature of the data set: Induction of PXR protein expression in C57BL/6 mouse intestine assessed as induction of localization of PXR protein at brush border of enterocytes at 10 mg dosed as oral gavage as single bolus and measured after 24 hrs by IHC analysis relative to control. In kind it is functional, organism-based. The method, boiled down: as §2

In general, pKd refers to the Kd on a negative log10 scale, so that one unit is a factor of ten. A lower pKd goes with a high Kd. A word on the pEC50: it is the negative decadic logarithm of the EC50, by convention in mol/L. Take `C/C(=C\CC/C(C)=C/CC[C@]1(C)CCc2cc(O)cc(C)c2O1)CC/C=C(\C)C(=O)O`: the Activity result is “Not Active” in data set [1]; “Active” in data set [2]; “Active” in data set [4]; “Active” in [5]; “Active” in [7]; “Active” in data set [10]. The Activity result in data set [12] is “Active”; in data set [13], “Dose-dependent effect”; in data set [14] it was “Not Active”; in data set [16], “Non-Toxic”. Also, the mortality at 24 h in data set [3] was determined as 100%. Moreover, the result in the data set with Mus musculus [6], with Mus musculus [9], in the data set with Mus musculus [11] and in the data set with Mus musculus [17] was Active. Further, the negative logarithm of the Kd (pKd) in [8] was 6.48. Also, in data set [15], the pEC50 is 5.89.
